Experimental data: ChEMBL document CHEMBL1208778, “Synthesis and anti-cancer activity of chalcone linked imidazolones” (2010)

How the values were obtained:
Assay type in all cases: functional
OVCAR-3 = test: Growth inhibition of human OVCAR-3 cells
Summary of the method: (§1)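 Five-dose testing was run within the NCI (Bethesda) in vitro Anticancer Screen Program on a panel of 53 human tumour cell lines from nine cancer types. Growth inhibition is reported as GI50.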

SK-MEL-2 = test: Growth inhibition of human SK-MEL-2 cells; summary of the method: as §1
SW-620 = test: Growth inhibition of human SW620 cells
Summary of the method: (§2)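 Compounds that passed a preliminary screen were tested at five doses in the NCI (Bethesda) in vitro Anticancer Screen Program against a 53-line human tumour panel spanning leukemia, lung, colon, CNS, melanoma, ovarian, renal, prostate and breast. Growth inhibition is reported as GI50.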

ACHN = test: Growth inhibition of human ACHN cells; summary of the method: as §1
NCI-H23 = test: Growth inhibition of human NCI-H23 cells; summary of the method: as §1
SK-MEL-28 = test: Growth inhibition of human SK-MEL-28 cells; summary of the method: as §1
[1] = Growth inhibition of human Hs 578T cells; summary of the method: as §1
786-0 = test: Growth inhibition of human 786-0 cells; summary of the method: as §1
HOP-92 = test: Growth inhibition of human HOP92 cells; summary of the method: as §1
SNB-75 = test: Growth inhibition of human SNB75 cells; summary of the method: as §2
MCF7 [2] = test: Cell cycle arrest in human MCF7 cells assessed as accumulation at G2/M phase at 10 uM after 24 hrs by FACS analysis
Summary of the method: (§3)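 MCF-7 breast carcinoma cells were exposed to 10 µM test compound for 24 h, with DMSO as the vehicle control. Cell-cycle distribution was read by FACS as the percentage of cells in G0, G1, S and G2/M.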

EKVX = test: Growth inhibition of human EKVX cells; summary of the method: as §1
SK-OV-3 = test: Growth inhibition of human SKOV3 cells; summary of the method: as §2
NCI/ADR-RES = test: Growth inhibition of human NCI/ADR-RES cells; summary of the method: as §1
MDA-MB-231 = test: Growth inhibition of human MDA-MB-231 cells; summary of the method: as §1
HT-29 = test: Growth inhibition of human HT-29 cells; summary of the method: as §1
HCC 2998 = test: Growth inhibition of human HCC2998 cells; summary of the method: as §1
Malme-3M = test: Growth inhibition of human MALME-3M cells; summary of the method: as §1
UACC-257 = test: Growth inhibition of human UACC257 cells; summary of the method: as §2
SN12C = test: Growth inhibition of human SN12C cells; summary of the method: as §2
OVCAR-8 = test: Growth inhibition of human OVCAR8 cells; summary of the method: as §1
CAKI-1 = test: Growth inhibition of human Caki1 cells; summary of the method: as §1
MCF7 [3] = test: Cell cycle arrest in human MCF7 cells assessed as accumulation at G0 phase at 30 uM after 24 hrs by FACS analysis
Summary of the method: (§4)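 MCF-7 cells were treated at 30 µM for 24 h alongside a DMSO control. Fractions in G0, G1, S and G2/M phases were measured by FACS, and values are means of three experiments.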

K562 = test: Growth inhibition of human K562 cells; summary of the method: as §1
[4] = Growth inhibition of human RPMI8266 cells; summary of the method: as §1
MCF7 [5] = test: Cell cycle arrest in human MCF7 cells assessed as accumulation at G1 phase at 10 uM after 24 hrs by FACS analysis; summary of the method: as §3
MCF7 [6] = test: Cell cycle arrest in human MCF7 cells assessed as accumulation at G1 phase at 30 uM after 24 hrs by FACS analysis; summary of the method: as §4
MCF7 [7] = test: Cell cycle arrest in human MCF7 cells assessed as accumulation at G0 phase at 10 uM after 24 hrs by FACS analysis; summary of the method: as §3
MCF7 [8] = test: Growth inhibition of human MCF7 cells; summary of the method: as §1
SNB-19 = test: Growth inhibition of human SNB19 cells; summary of the method: as §2
M14 = test: Growth inhibition of human M14 cells; summary of the method: as §1
OVCAR-5 = test: Growth inhibition of human OVCAR5 cells; summary of the method: as §1
MCF7 [9] = test: Cell cycle arrest in human MCF7 cells assessed as accumulation at S phase at 30 uM after 24 hrs by FACS analysis; summary of the method: as §4
NCI-H460 = test: Growth inhibition of human NCI-H460 cells; summary of the method: as §1
MDA-MB-435 = test: Growth inhibition of human MDA-MB-435 cells; summary of the method: as §1
A549 = test: Growth inhibition of human A549 cells; summary of the method: as §1
SK-MEL-5 = test: Growth inhibition of human SK-MEL-5 cells; summary of the method: as §1
HOP-62 = test: Growth inhibition of human HOP62 cells; summary of the method: as §1
OVCAR-4 = test: Growth inhibition of human OVCAR4 cells; summary of the method: as §1
MCF7 [10] = test: Cell cycle arrest in human MCF7 cells assessed as accumulation at G2/M phase at 30 uM after 24 hrs by FACS analysis; summary of the method: as §4
RXF 393 = test: Growth inhibition of human RXF393 cells; summary of the method: as §1
BT-549 = test: Growth inhibition of human BT549 cells; summary of the method: as §1
SF-539 = test: Growth inhibition of human SF539 cells; summary of the method: as §1
SF-268 = test: Growth inhibition of human SF268 cells; summary of the method: as §1
MCF7 [11] = test: Cell cycle arrest in human MCF7 cells assessed as accumulation at S phase at 10 uM after 24 hrs by FACS analysis; summary of the method: as §3
PC-3 = test: Growth inhibition of human PC3 cells; summary of the method: as §1
UACC-62 = test: Growth inhibition of human UACC62 cells; summary of the method: as §2
A498 = test: Growth inhibition of human A498 cells; summary of the method: as §1
U-251 = test: Growth inhibition of human U251 cells; summary of the method: as §2
SF-295 = test: Growth inhibition of human SF295 cells; summary of the method: as §1
KM12 = test: Growth inhibition of human KM12 cells; summary of the method: as §1
NCI-H226 = test: Growth inhibition of human NCI-H226 cells; summary of the method: as §1
LOX IMVI = test: Growth inhibition of human LOXIMVI cells; summary of the method: as §1
NCI-H322M = test: Growth inhibition of human NCI-H322M cells; summary of the method: as §1
HCT-15 = test: Growth inhibition of human HCT15 cells; summary of the method: as §1
HCT-116 = test: Growth inhibition of human HCT116 cells; summary of the method: as §1
COLO 205 = test: Growth inhibition of human COLO205 cells; summary of the method: as §1
T47D = test: Growth inhibition of human T47D cells; summary of the method: as §2
UO-31 = test: Growth inhibition of human UO31 cells; summary of the method: as §2

Compound: O=C(/C=C/c1cccc(O)c1)c1cccc(-n2cc(-c3ccccc3)[nH]c2=O)c1
- GI50 (OVCAR-3): 3.08 µM
- GI50 (SK-MEL-2): 8.26 µM
- GI50 (SW-620): 2.41 µM
- GI50 (ACHN): 2.76 µM
- GI50 (NCI-H23): 3.35 µM
- GI50 (SK-MEL-28): 5.63 µM
- GI50 [1]: 6.14 µM
- GI50 (786-0): 2.98 µM
- GI50 (HOP-92): 5.04 µM
- GI50 (SNB-75): 12.1 µM
- Activity (MCF7 [2]): 22.16%
- GI50 (EKVX): 15.6 µM
- GI50 (SK-OV-3): 11.1 µM
- GI50 (NCI/ADR-RES): 3.73 µM
- GI50 (MDA-MB-231): 3.86 µM
- GI50 (HT-29): 3.33 µM
- GI50 (HCC 2998): 4.09 µM
- GI50 (Malme-3M): 6.21 µM
- GI50 (UACC-257): 7.68 µM
- GI50 (SN12C): 3.14 µM
- GI50 (OVCAR-8): 2.8 µM
- GI50 (CAKI-1): 13.3 µM
- Activity (MCF7 [3]): 11.07%
- GI50 (K562): 3.35 µM
- GI50 [4]: 2.15 µM
- Activity (MCF7 [5]): 57.26%
- Activity (MCF7 [6]): 53.92%
- Activity (MCF7 [7]): 2.1%
- GI50 (MCF7 [8]): 2.47 µM
- GI50 (SNB-19): 10.9 µM
- GI50 (M14): 4.53 µM
- GI50 (OVCAR-5): 5.44 µM
- Activity (MCF7 [9]): 17.21%
- GI50 (NCI-H460): 2.49 µM
- GI50 (MDA-MB-435): 3.12 µM
- GI50 (A549): 3.89 µM
- GI50 (SK-MEL-5): 3.18 µM
- GI50 (HOP-62): 6.93 µM
- GI50 (OVCAR-4): 5.3 µM
- Activity (MCF7 [10]): 17.8%
- GI50 (RXF 393): 1.89 µM
- GI50 (BT-549): 9.32 µM
- GI50 (SF-539): 1.98 µM
- GI50 (SF-268): 4.53 µM
- Activity (MCF7 [11]): 18.48%
- GI50 (PC-3): 2.82 µM
- GI50 (UACC-62): 3.65 µM
- GI50 (A498): 14.3 µM
- GI50 (U-251): 1.61 µM
- GI50 (SF-295): 18.2 µM
- GI50 (KM12): 1.83 µM
- GI50 (NCI-H226): 24.8 µM
- GI50 (LOX IMVI): 1.85 µM
- GI50 (NCI-H322M): 10.6 µM
- GI50 (HCT-15): 3.1 µM
- GI50 (HCT-116): 3.02 µM
- GI50 (COLO 205): 2.01 µM
- GI50 (T47D): 4.24 µM
- GI50 (UO-31): 2.16 µM
